Experimental data: ChEMBL document CHEMBL1777805, “2-Arylmethylaminomethyl-5,6-dihydroxychromone derivatives with selective anti-HCV activity” (Bioorg Med Chem Lett, 2011)

Legend:
Hepatitis C virus = assay: Antiviral activity against HCV in human HuH7 cells assessed as inhibition of RNA replication after 4 days by FRET-based assay; format: functional, organism-based, Hepacivirus hominis; details: Huh-7, 96 h
Procedure, shortened: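 Huh-7 cells carrying an HCV replicon were seeded at 5 × 10³/well in complete DMEM with 500 µg/mL G418 and held 24 h at 37 °C, 5% CO₂. The medium was then refreshed and compounds were added at 0.1–100 µM (seven levels) from DMSO stock. After 4 days at 37 °C, cells were lysed. NS3 protease FRET signal was read at 340 ex/490 em. IFN-α2b (10000 units/well) served as positive control.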

[1] = Cytotoxicity against human HuH7 cells assessed as reduction in cell proliferation; format: cell-based, Huh-7

SMILES	EC50 (Hepatitis C virus)	CC50 [1]
O=c1cc(CNCc2ccccc2)oc2ccc(O)c(O)c12	> 100 µM	> 100 µM
O=c1cc(CNCc2ccccc2Cl)oc2ccc(O)c(O)c12	> 100 µM	> 100 µM
O=c1cc(CNCc2ccccc2Br)oc2ccc(O)c(O)c12	> 100 µM	> 100 µM
O=c1cc(CNCc2ccccc2I)oc2ccc(O)c(O)c12	6.3 µM	87.3 µM
O=c1cc(CNCc2ccccc2O)oc2ccc(O)c(O)c12	> 100 µM	> 100 µM
O=c1cc(CNCc2ccccc2[N+](=O)[O-])oc2ccc(O)c(O)c12	> 100 µM	41.3 µM
Cc1ccccc1CNCc1cc(=O)c2c(O)c(O)ccc2o1	1.2 µM	52.2 µM
O=c1cc(CNCc2cccc(F)c2)oc2ccc(O)c(O)c12	> 100 µM	> 100 µM
O=c1cc(CNCc2cccc(Br)c2)oc2ccc(O)c(O)c12	3.6 µM	> 100 µM
O=c1cc(CNCc2cccc(I)c2)oc2ccc(O)c(O)c12	7.3 µM	> 100 µM
O=c1cc(CNCc2cccc(O)c2)oc2ccc(O)c(O)c12	> 100 µM	> 100 µM
O=c1cc(CNCc2cccc([N+](=O)[O-])c2)oc2ccc(O)c(O)c12	> 100 µM	> 100 µM
Cc1cccc(CNCc2cc(=O)c3c(O)c(O)ccc3o2)c1	2 µM	> 100 µM
O=c1cc(CNCc2ccc(F)cc2)oc2ccc(O)c(O)c12	> 100 µM	> 100 µM
O=c1cc(CNCc2ccc(Br)cc2)oc2ccc(O)c(O)c12	> 100 µM	> 100 µM
O=c1cc(CNCc2ccc(I)cc2)oc2ccc(O)c(O)c12	4.1 µM	41.7 µM
O=c1cc(CNCc2ccc(O)cc2)oc2ccc(O)c(O)c12	> 100 µM	62.7 µM
O=c1cc(CNCc2ccc([N+](=O)[O-])cc2)oc2ccc(O)c(O)c12	> 100 µM	73.3 µM
Cc1ccc(CNCc2cc(=O)c3c(O)c(O)ccc3o2)cc1	5.7 µM	> 100 µM
O=c1cc(CNCc2ccc(Cl)cc2)oc2ccc(O)c(O)c12	> 100 µM	> 100 µM
O=c1cc(CNCc2cccc(Cl)c2)oc2ccc(O)c(O)c12	14 µM	> 100 µM
